ChEMBL document CHEMBL4184316 (J Med Chem, 2018)
One block for each molecule: values may come before it. The source made the active and inactive calls. No cut-off for these calls is given here.

Assays:
HL-60 [1] = test: Antitumor activity against human HL60 cells xenografted in zebrafish embryo assessed as inhibition of cell migration at 200 ug/ml measured after 3 days of incubation by CM-Dil staining-based microscopic method relative to control; assay type: functional
How it was run: (§1)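 HL60 cells labelled with CM-Dil; about 300 cells injected into yolk sac of embryos at 2 dpf. Embryos kept in compound (1, 3, 10 μg/mL), cytarabine 200 μg/mL or saline for 3 days. Embryos showing dissemination counted by microscopy, 15 larvae per group. Average ± SD of three independent assays; unpaired Student's t test.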

HL-60 [2] = test: Antitumor activity against human HL60 cells xenografted in zebrafish embryo assessed as inhibition of cell proliferation at 200 ug/ml measured after 3 days of incubation by CM-Dil staining-based microscopic method relative to control; assay type: functional; how it was run: as §1
Pyruvate kinase PKM [3] = target: T1, Pyruvate kinase PKM (Homo sapiens, UniProt P14618); test: Binding affinity to recombinant human PKM2 expressed in Escherichia coli BL21 after overnight incubation by Western blot method
How it was run: (§2)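 Recombinant PKM1 or PKM2 incubated overnight at 4 °C with biotinylated probe. Biotin adduct detected by Western blot with streptavidin-HRP; loading checked by anti-PKM1/PKM2 blot. Repeated at least three times.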
Target sequence in this assay (P14618 2-531 limits assumed): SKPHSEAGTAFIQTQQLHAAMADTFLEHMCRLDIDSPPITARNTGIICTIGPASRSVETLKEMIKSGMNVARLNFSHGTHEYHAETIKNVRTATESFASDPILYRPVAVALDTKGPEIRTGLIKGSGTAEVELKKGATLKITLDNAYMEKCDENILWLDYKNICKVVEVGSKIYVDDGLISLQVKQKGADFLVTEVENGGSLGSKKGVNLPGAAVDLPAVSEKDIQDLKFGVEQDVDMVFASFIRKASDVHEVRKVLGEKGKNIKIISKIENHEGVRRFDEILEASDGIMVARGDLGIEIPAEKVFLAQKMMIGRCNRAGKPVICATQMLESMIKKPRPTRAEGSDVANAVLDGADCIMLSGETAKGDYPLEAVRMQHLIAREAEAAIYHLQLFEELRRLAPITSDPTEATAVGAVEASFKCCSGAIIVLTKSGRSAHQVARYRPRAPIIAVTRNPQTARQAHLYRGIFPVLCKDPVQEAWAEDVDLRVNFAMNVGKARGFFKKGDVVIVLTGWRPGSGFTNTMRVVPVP

Pyruvate kinase PKM [4] = target: T1, Pyruvate kinase PKM; test: Binding affinity to recombinant human PKM1 expressed in Escherichia coli BL21 after overnight incubation by Western blot method; how it was run: as §2
Target sequence in this assay (P14618 2-531 limits assumed): as above

Pyruvate kinase PKM [5] = target: T1, Pyruvate kinase PKM; test: Binding affinity to PKM2 in human HL60 cells at 20 uM after overnight incubation by Western blot method; assay type: cell-based
How it was run: (§3)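 HL60 lysate incubated overnight at 4 °C with biotinylated probe, with or without excess free parent compound for competition. Pull-down on streptavidin-agarose, then SDS-PAGE with silver staining, or Western blot with anti-PKM2. Repeated at least three times.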
Target sequence in this assay (P14618 2-531 limits assumed): as above

Pyruvate kinase PKM [6] = target: T1, Pyruvate kinase PKM; test: Binding affinity to PKM2 in human HL60 cells at 20 uM after overnight incubation in presence of 200 to 400 uM MCL by silver staining-based streptavidin-agarose pull-down assay; assay type: cell-based; how it was run: as §3
Target sequence in this assay (P14618 2-531 limits assumed): as above

[7] = system: Pyruvate kinase PKM (Homo sapiens), P14618 [C424S]; test: Binding affinity to recombinant human PKM2 C424S mutant expressed in Escherichia coli BL21 after 60 mins by Western blot method
Pyruvate kinase PKM [8] = target: T1, Pyruvate kinase PKM; test: Irreversible binding affinity to recombinant human PKM2 expressed in Escherichia coli BL21 assessed as ratio of Kact to Ki
How it was run: (§4)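 PKM2 (0.25 μM) incubated with biotinylated probe (20 μM, and other concentrations) for varying times. Time-dependent binding curves fitted for observed rate constants (Kobs) at each concentration. Kobs plotted against concentration to derive kact and Ki under an irreversible-binding model.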
Target sequence in this assay (P14618 2-531 limits assumed): as above

Pyruvate kinase PKM [9] = target: T1, Pyruvate kinase PKM; test: Binding affinity to recombinant human PKM2 at C424 residue expressed in Escherichia coli BL21 after 60 mins by Western blot method
Target sequence in this assay (P14618 2-531 limits assumed): as above

Pyruvate kinase PKM [10] = target: T1, Pyruvate kinase PKM; test: Binding affinity to PKM2 in human HL60 cells at 20 uM after overnight incubation by silver staining-based streptavidin-agarose pull-down assay; assay type: cell-based; how it was run: as §3
Pyruvate kinase PKM [11] = target: T1, Pyruvate kinase PKM; test: Irreversible binding affinity to recombinant human PKM2 expressed in Escherichia coli BL21 at 20 uM incubated for 2 to 150 mins; how it was run: as §4
Pyruvate kinase PKM [12] = target: T1, Pyruvate kinase PKM; test: Irreversible binding affinity to recombinant human PKM2 expressed in Escherichia coli BL21; how it was run: as §4
HL-60 [13] = test: Antitumor activity against human HL60 cells xenografted in zebrafish embryo assessed as inhibition of cell migration at 10 ug/ml measured after 3 days of incubation by CM-Dil staining-based microscopic method relative to control; assay type: functional; how it was run: as §1
SH-SY5Y = test: Antiproliferative activity against human SH-SY5Y cells after 48 hrs by MTT assay; assay type: functional, cell-based
How it was run: (§5)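 Cells exposed to a range of concentrations for 48 h; proliferation by MTT. Mean ± SEM of six independent experiments. Resistant lines (HL-60/ADR, K562/ADR) held in ADR (printed as 1 μmol/mL) for 10–28 days, then 10 days drug-free before use. SW1990 and SH-SY5Y in DMEM + 10% FBS; leukemia lines in medium with 12% FBS. Vehicle 0.1% DMSO.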

K562 = test: Antiproliferative activity against human K562 cells after 48 hrs by MTT assay; assay type: functional, cell-based; how it was run: as §5
Homo sapiens = species on record: Homo sapiens; test: (§6) Antiproliferative activity against human K562/G cells after 48 hrs by MTT assay; assay type: functional, cell-based; how it was run: as §5
[14] = as §6; assay type: functional, cell-based; details: K562, 48 h; how it was run: as §5
HL-60 [15] = test: Antiproliferative activity against human HL60 cells after 48 hrs by MTT assay; assay type: functional, cell-based; how it was run: as §5
HL-60 [16] = test: Antitumor activity against human HL60 cells xenografted in zebrafish embryo assessed as decrease in cell dissemination measured after 3 days of incubation by CM-Dil staining-based microscopic method; assay type: functional; how it was run: as §1
SW1990 = test: Antiproliferative activity against human SW1990 cells after 48 hrs by MTT assay; assay type: functional, cell-based; how it was run: as §5
K562/Adr = test: Antiproliferative activity against human K562/ADR cells after 48 hrs by MTT assay; assay type: functional, cell-based; how it was run: as §5
[17] = Toxicity in zebrafish embryo xenografted with human HL60 cells assessed as survival rate at <= 10 ug/ml treated for 3 days relative to control; assay type: organism-based, Danio rerio
How it was run: (§7)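 Zebrafish embryos at 2 dpf were injected in the yolk sac with about 300 HL60 cells prelabelled with CM-Dil. Nine injected groups were then exposed to drug at a range of dosages for 3 days, with saline as the negative control. Survival and mortality were scored against the control group, and treated versus control animals were compared by Kaplan–Meier analysis.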

[18] = Toxicity in zebrafish embryo xenografted with human HL60 cells assessed as mortality at 20 ug/ml relative to control; assay type: organism-based, Danio rerio; details: read-out: Activity; how it was run: as §7
HL-60 [19] = test: Antitumor activity against human HL60 cells xenografted in zebrafish embryo assessed as inhibition of cell proliferation at 10 ug/ml measured after 3 days of incubation by CM-Dil staining-based microscopic method relative to control; assay type: functional; how it was run: as §1
HL60/ADR = test: Antiproliferative activity against human HL60/ADR cells after 48 hrs by MTT assay; assay type: functional, cell-based; how it was run: as §5
HL-60 [20] = test: Antiproliferative activity against human HL60 cells at 5 to 20 uM after 24 hrs in presence of shControl by MTT assay; assay type: functional, cell-based
How it was run: (§8)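 HL60 transduced with lentiviral shPKM2 or shControl (5 μg/mL Polybrene), selected 72 h in 1 μg/mL puromycin. Stable lines treated with compound or DMSO for 24 h, then viability assayed.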

HL-60 [21] = test: Antiproliferative activity against human HL60 cells at 5 to 20 uM after 24 hrs in presence of shPKM2 by MTT assay; assay type: functional, cell-based; how it was run: as §8
HL-60 [22] = test: Effect on PKM2 levels in human HL60 cells at 2.5 to 10 uM after 20 hrs by Western blot method; assay type: functional, cell-based

Chain of Pyruvate kinase PKM (Homo sapiens), P14618 [C424S] (P14618 whole entry C424S): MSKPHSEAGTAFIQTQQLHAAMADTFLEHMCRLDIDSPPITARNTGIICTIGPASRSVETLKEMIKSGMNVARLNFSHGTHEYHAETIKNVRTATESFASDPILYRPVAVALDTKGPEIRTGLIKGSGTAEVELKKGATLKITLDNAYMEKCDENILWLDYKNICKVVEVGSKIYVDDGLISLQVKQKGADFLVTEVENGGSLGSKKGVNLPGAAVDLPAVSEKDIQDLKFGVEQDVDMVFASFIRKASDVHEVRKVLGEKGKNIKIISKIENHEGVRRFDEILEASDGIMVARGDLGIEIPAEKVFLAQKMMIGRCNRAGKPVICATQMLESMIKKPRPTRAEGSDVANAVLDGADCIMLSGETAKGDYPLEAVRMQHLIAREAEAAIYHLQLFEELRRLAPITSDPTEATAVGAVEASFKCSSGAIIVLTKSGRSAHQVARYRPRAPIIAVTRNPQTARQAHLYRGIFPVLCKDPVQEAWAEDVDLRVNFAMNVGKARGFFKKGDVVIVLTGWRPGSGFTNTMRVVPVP

SMILES: Nc1ccn([C@@H]2O[C@H](CO)[C@@H](O)[C@@H]2O)c(=O)n1 [CYTARABINE]
inhibition (INH) (HL-60 [1]): 44.04% | inhibition (INH) (HL-60 [2]): 43.28%

Activity (Pyruvate kinase PKM [3]): Active | Activity (Pyruvate kinase PKM [4]): inactive | Activity (Pyruvate kinase PKM [5]): Active | Activity (Pyruvate kinase PKM [6]): inactive | Activity [7]: inactive | Ratio (Pyruvate kinase PKM [8]): 1.03 ×10⁴ /M/s | Activity (Pyruvate kinase PKM [9]): Active | Activity (Pyruvate kinase PKM [10]): Active | K (Pyruvate kinase PKM [11]): 0.033 min⁻¹ | Activity (Pyruvate kinase PKM [11]; TDE = time-dependent effect): Tde | Kact (Pyruvate kinase PKM [12]): 0.031 min⁻¹ | Ki (Pyruvate kinase PKM [12]): 0.05 µM
SMILES: C=C1C(=O)O[C@H]2[C@H]1CCC(C)=C1CC[C@@](C)(OC(=O)CCCc3cn(CCOCCOCCOCCNC(=O)CCCC[C@H]4SC[C@H]5NC(=O)N[C@H]54)nn3)[C@@H]12

SMILES: CC1=C2CC[C@@](C)(O)[C@@H]2[C@H]2OC(=O)[C@@H](CN(C)C)[C@@H]2CC1.O=C(O)/C=C/C(=O)O
inhibition (INH) (HL-60 [13]): 58.1% | Activity (SH-SY5Y): Dose-dependent effect | IC50 (SH-SY5Y): 3.9 to 16.2 µM | IC90 (SH-SY5Y): 16.4 to 54.1 µM | Activity (K562): Dose-dependent effect | IC50 (K562; K562, 48 h): 3.9 to 16.2 µM | IC90 (K562; K562, 48 h): 16.4 to 54.1 µM | Activity (Homo sapiens): Dose-dependent effect | IC50 [14]: 3.9 to 16.2 µM | IC90 [14]: 16.4 to 54.1 µM | Activity (HL-60 [15]): Dose-dependent effect | IC50 (HL-60 [15]; HL-60, 48 h): 3.9 to 16.2 µM | IC90 (HL-60 [15]; HL-60, 48 h): 16.4 to 54.1 µM | Activity (HL-60 [16]): Dose-dependent effect | Activity (SW1990): Dose-dependent effect | IC50 (SW1990; SW1990, 48 h): 3.9 to 16.2 µM | IC90 (SW1990; SW1990, 48 h): 16.4 to 54.1 µM | Activity (K562/Adr): Dose-dependent effect | IC50 (K562/Adr): 3.9 to 16.2 µM | IC90 (K562/Adr): 16.4 to 54.1 µM | survival at 72 h [17]: 100% | mortality at 20 ug/ml [18]: 80% | inhibition (INH) (HL-60 [19]): 56.44% | Activity (HL60/ADR): Dose-dependent effect | IC50 (HL60/ADR): 3.9 to 16.2 µM | IC90 (HL60/ADR): 16.4 to 54.1 µM

SMILES: C=C1C(=O)O[C@H]2[C@H]1CCC(C)=C1CC[C@@](C)(O)[C@@H]12
Activity (HL-60 [20]): Active | Activity (HL-60 [21]): inactive | Activity (HL-60 [22]): inactive

Activity (Pyruvate kinase PKM [10]): inactive
SMILES: CC1=C2CC[C@@](C)(OC(=O)CCCc3cn(CCOCCOCCOCCNC(=O)CCCC[C@H]4SC[C@H]5NC(=O)N[C@H]54)nn3)[C@@H]2[C@H]2OC(=O)[C@@H](C)[C@@H]2CC1
